Experimental data taken from ChEMBL document CHEMBL4190394, “Discovery of Novel Pazopanib-Based HDAC and VEGFR Dual Inhibitors Targeting Cancer Epigenetics and Angiogenesis Simultaneously” (J Med Chem, 2018).
Activity calls are given as the source filed them. The calls are words filed in the database; no cut-off is given here.

What was measured:
[1] = system: HeLa; experiment: Antiproliferative activity against human HeLa cells after 72 hrs by MTT assay; assay type: functional, cell-based
[2] = system: PC-3; experiment: Antiproliferative activity against human PC3 cells after 72 hrs by MTT assay; assay type: functional, cell-based; settings: PC-3, 72 h
[3] = system: HT-1080; experiment: Antiproliferative activity against human HT1080 cells after 72 hrs by MTT assay; assay type: functional, cell-based; settings: HT-1080, 72 h
[4] = system: MOLT-4; experiment: Antiproliferative activity against human MOLT4 cells after 72 hrs by MTT assay; assay type: functional, cell-based; settings: MOLT-4, 72 h
[5] = biological target: Histone deacetylase 1 (Homo sapiens, UniProt Q13547); experiment: Inhibition of HDAC1 (unknown origin) using fluorogenic substrate preincubated for 5 mins followed by substrate addition measured after 30 mins by fluorescence-based assay
[6] = biological target: T1, Vascular endothelial growth factor receptor 2 (Homo sapiens, UniProt P35968); experiment: Inhibition of VEGFR-2 (unknown origin) after 40 mins by kinase-Glo assay
Outline: (§1)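 Kinase-Glo luminescent assay run by a contract lab. Compound, kinase, substrate and ATP diluted in kinase buffer and incubated 40 min at room temperature. IC50 obtained by nonlinear regression of normalized dose–response.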

[7] = biological target: Platelet-derived growth factor receptor beta (Homo sapiens, UniProt P09619); experiment: Inhibition of PDGFRbeta (unknown origin) after 40 mins by kinase-Glo assay; outline: as §1
[8] = biological target: Mast/stem cell growth factor receptor Kit (Homo sapiens, UniProt P10721); experiment: Inhibition of C-kit (unknown origin) after 40 mins by kinase-Glo assay; outline: as §1
[9] = biological target: T1, Vascular endothelial growth factor receptor 2; experiment: Inhibition of VEGF-stimulated VEGFR2 phosphorylation in human HUVEC cells at 100 nM preincubated for 2 hrs followed by VEGF stimulation by Western blot analysis; assay type: cell-based
Outline: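 HUVECs pretreated 2 h with compound or DMSO, then stimulated with VEGF (50 ng/ml). Cells lysed in ice-cold RIPA and protein measured by BCA. Lysates run on SDS-PAGE and immunoblotted for phospho-VEGFR-2, with total VEGFR-2 as loading control. Detection by ECL.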

[10] = system: Thoracic aorta; experiment: Antiangiogenic activity in Sprague-Dawley rat thoracic aorta ring assessed as reduction in micro-vessel growth at 5 uM treated every day for 6 days by matrigel-based inverted microscopic analysis relative to control; assay type: functional, tissue-based
Outline: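 Aortas taken from 4–6-week-old Sprague–Dawley rats, cut into 1-mm rings and embedded in Matrigel. Rings held 30 min at 37 °C, 5% CO2, then treated daily for 6 days with compound or 0.5% DMSO vehicle. Microvessel outgrowth photographed on day 7 at ×200. Three independent experiments.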

[11] = biological target: Histone deacetylase 1/2/3 (Homo sapiens) (UniProt Q13547+O15379+Q92769); settings: HeLa, at 1 µM

T1 sequence (P35968 whole entry): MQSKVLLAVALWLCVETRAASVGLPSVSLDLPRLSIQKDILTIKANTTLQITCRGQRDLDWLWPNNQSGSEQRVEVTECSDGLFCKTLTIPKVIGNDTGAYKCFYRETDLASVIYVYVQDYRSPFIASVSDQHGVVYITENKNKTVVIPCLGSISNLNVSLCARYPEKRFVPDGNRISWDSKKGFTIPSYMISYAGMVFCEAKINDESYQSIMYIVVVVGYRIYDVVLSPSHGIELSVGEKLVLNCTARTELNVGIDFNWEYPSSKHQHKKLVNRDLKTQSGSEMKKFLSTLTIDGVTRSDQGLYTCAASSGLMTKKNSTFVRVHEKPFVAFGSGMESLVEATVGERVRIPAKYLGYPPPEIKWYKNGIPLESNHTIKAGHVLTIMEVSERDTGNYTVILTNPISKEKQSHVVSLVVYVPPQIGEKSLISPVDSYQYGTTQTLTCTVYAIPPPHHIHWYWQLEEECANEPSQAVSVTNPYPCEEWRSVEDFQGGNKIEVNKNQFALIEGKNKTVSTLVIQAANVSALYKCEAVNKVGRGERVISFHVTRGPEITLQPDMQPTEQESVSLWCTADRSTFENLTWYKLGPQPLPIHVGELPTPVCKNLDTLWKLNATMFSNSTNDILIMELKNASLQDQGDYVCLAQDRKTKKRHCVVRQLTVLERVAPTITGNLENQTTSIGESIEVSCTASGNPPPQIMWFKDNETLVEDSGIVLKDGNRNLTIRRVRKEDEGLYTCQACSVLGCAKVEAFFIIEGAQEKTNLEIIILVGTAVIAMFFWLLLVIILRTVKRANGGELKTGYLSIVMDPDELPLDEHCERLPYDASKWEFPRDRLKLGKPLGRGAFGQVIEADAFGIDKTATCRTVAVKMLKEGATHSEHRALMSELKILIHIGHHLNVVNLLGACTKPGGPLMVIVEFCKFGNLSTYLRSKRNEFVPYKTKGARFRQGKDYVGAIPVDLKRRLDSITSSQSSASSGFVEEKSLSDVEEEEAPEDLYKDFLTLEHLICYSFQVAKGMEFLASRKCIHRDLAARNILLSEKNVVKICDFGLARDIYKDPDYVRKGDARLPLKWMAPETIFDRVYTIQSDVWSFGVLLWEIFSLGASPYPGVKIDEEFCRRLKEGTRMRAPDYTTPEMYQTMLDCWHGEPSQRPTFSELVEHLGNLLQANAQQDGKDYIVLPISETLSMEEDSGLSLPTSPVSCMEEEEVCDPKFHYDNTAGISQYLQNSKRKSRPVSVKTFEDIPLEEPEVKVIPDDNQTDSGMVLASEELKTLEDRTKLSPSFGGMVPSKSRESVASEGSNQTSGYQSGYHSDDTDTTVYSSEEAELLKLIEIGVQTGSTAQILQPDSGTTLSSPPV
Sequence of Mast/stem cell growth factor receptor Kit (P10721 whole entry): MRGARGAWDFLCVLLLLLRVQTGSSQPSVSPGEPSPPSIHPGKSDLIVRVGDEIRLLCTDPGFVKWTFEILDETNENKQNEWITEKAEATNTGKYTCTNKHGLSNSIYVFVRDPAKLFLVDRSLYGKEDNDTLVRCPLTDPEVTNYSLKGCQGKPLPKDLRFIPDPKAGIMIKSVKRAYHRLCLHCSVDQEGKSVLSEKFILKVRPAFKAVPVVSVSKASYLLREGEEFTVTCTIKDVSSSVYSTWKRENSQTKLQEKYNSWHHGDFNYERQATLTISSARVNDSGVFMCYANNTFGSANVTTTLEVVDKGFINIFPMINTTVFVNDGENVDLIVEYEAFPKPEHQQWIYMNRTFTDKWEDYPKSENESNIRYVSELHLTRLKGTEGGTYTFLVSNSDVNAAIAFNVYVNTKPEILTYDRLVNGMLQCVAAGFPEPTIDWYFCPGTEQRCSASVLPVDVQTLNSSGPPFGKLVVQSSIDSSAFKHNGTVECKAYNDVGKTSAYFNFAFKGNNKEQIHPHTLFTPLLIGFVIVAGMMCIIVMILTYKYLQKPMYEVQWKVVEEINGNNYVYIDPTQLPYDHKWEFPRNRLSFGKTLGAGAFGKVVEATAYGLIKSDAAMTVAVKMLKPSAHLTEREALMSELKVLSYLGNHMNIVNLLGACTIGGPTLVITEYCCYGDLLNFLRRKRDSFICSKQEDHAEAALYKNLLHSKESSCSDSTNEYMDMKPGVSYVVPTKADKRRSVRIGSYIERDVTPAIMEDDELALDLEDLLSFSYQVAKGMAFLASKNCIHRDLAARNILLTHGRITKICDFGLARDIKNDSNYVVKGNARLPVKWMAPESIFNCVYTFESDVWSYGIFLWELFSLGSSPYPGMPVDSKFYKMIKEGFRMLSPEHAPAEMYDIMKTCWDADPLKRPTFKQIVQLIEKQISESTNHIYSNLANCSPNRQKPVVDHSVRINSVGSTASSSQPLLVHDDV
Sequence of Platelet-derived growth factor receptor beta (P09619 whole entry): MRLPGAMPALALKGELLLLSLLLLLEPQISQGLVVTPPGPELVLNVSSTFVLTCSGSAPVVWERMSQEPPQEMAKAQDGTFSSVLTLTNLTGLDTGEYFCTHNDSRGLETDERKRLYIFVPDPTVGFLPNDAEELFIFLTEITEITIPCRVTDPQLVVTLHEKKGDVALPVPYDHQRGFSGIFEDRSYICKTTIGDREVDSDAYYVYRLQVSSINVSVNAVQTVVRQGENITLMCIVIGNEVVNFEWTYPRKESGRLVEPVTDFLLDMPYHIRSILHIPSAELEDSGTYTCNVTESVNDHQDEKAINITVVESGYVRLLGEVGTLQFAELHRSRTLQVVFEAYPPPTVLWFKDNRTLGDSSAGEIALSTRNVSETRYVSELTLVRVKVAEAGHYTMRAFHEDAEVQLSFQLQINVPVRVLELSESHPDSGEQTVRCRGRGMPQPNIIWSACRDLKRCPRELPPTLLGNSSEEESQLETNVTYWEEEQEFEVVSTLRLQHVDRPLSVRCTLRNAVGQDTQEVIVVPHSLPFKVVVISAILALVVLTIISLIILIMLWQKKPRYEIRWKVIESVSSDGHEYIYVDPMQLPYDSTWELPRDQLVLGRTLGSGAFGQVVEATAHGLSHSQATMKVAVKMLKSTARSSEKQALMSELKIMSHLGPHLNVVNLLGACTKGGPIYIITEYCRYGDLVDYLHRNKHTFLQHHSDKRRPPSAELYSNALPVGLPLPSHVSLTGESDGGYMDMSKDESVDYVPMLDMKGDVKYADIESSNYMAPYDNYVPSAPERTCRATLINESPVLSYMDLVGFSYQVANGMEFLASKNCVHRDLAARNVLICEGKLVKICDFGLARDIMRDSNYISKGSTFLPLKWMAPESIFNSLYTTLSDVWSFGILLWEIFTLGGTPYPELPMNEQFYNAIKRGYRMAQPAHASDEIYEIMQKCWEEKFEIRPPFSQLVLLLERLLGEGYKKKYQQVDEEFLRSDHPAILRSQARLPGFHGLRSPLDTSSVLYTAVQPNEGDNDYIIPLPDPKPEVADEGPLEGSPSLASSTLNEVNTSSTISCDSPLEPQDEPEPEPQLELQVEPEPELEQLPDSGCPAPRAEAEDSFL
Sequence of Histone deacetylase 1 (Q13547 whole entry): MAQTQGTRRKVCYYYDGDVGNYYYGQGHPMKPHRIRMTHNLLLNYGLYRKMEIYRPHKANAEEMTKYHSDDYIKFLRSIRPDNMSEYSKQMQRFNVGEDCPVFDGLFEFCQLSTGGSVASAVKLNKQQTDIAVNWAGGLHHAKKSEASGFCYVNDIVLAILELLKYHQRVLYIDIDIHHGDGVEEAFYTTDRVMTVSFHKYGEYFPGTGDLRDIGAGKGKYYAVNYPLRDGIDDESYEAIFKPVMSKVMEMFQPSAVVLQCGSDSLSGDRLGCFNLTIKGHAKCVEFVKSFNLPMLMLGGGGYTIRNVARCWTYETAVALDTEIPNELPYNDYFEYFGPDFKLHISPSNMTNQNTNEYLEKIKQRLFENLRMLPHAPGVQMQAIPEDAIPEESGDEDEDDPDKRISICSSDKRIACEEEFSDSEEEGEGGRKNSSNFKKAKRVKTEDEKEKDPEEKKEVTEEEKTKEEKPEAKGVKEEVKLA

## Cc1c2ccc(N(C)c3ccnc(Nc4ccc(C(=O)Nc5ccccc5N)cc4)n3)cc2nn1C
[1]
  IC50: 1710 nM
[2]
  IC50: 2380 nM
[3]
  IC50: > 5000 nM
[4]
  IC50: 940 nM
[5]
  IC50: 590 nM
[6]
  IC50: 37 nM
[7]
  IC50: 88 nM
[8]
  IC50: 125 nM
[9]
  inhibition: Active
[10]
  Activity: Active
[11]
  inhibition: Active
